Values after ≈ are worked out from the molar mass of the structure shown. Active and inactive are the calls of the source. No cut-off for these calls is given here.

Data set [1] deals with Staphylococcus aureus. The data set is described as follows: Antibacterial activity against methicillin-susceptible Staphylococcus aureus ATCC 25923 assessed as zone of inhibition at 30 ug after 18 hrs by disk diffusion method. The format is functional. The conditions noted are these: ATCC 25923, 18 h, read-out: DIZ. The essentials:
(§1)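 Disks 6 mm in diameter; a 6 mm zone means no growth inhibition. The diameters of complete-inhibition zones are averaged over at least three independent experiments and reported with standard errors.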
(In general: Agar diffusion results depend on both activity and mobility in agar.)

Data set [2] deals with Staphylococcus aureus. The data set is described as follows: Antibacterial activity against methicillin-resistant Staphylococcus aureus USA300 SF8300 assessed as zone of inhibition at 30 ug after 18 hrs by disk diffusion method. The class given is functional. As to conditions: USA300 SF8300, 18 h, read-out: DIZ. Summed up:
(§2)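 Disk diffusion on 6 mm paper disks, with methicillin-susceptible S. aureus ATCC 25923 as the control strain alongside MRSA USA300 SF8300. The read-out is the diameter of the complete inhibition zone, averaged over at least three independent experiments and reported with standard errors. A 6 mm zone means no growth inhibition.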

The test system of data set [3] is A549. Kind of data set: Cytotoxicity against human A549 cells assessed as reduction in cell viability after 24 to 48 hrs by Presto Blue assay. The format is cell-based.
The test system of data set [4] is Staphylococcus aureus. The data set is described as follows: Antibacterial activity against methicillin-susceptible Staphylococcus aureus ATCC 29213 assessed as growth inhibition after 18 to 20 hrs by microdilution assay. The format is functional. The essentials: (§3)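 Broth microdilution gives both MIC and MBC. Each compound is serially 2-fold diluted starting from its stock concentration.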
On the technique in general: In broth dilution the organism is exposed to a series of concentrations in liquid medium.

In data set [5] the test system is Staphylococcus aureus. Kind of data set: Bactericidal activity against methicillin-resistant Staphylococcus aureus USA300 SF8300 after 18 to 20 hrs. The class given is functional. Summed up:
(§4)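 Broth microdilution to find MIC and MBC against MRSA USA300 SF8300. Each compound was serially 2-fold diluted starting from its stock concentration.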

The subject of data set [6] is Staphylococcus aureus. Kind of data set: Antibacterial activity against methicillin-resistant Staphylococcus aureus USA300 SF8300 assessed as growth inhibition after 18 to 20 hrs by microdilution assay. The format is functional. The essentials: as §4
For data set [7], the system named is Staphylococcus aureus. The data set is described as follows: Bactericidal activity against methicillin-susceptible Staphylococcus aureus ATCC 29213 after 18 to 20 hrs. The format is functional. Summed up: as §3
The test system of data set [8] is HEK293. Kind of data set: Cytotoxicity against human HEK293 cells assessed as reduction in cell viability after 24 to 48 hrs by […] assay.
Data set [9] has as its system Staphylococcus aureus. Kind of data set: Antibacterial activity against methicillin-susceptible Staphylococcus aureus ATCC 25923 assessed as zone of inhibition at 10 ug after 18 hrs by disk diffusion method. The conditions noted are these: ATCC 25923, 18 h, read-out: DIZ. The class given is functional. Summed up:
as §1

Data set [10] has as its system Staphylococcus aureus. The data set is described as follows: Antibacterial activity against methicillin-resistant Staphylococcus aureus USA300 SF8300 assessed as zone of inhibition at 10 ug after 18 hrs by disk diffusion method. The conditions noted are these: USA300 SF8300, 18 h, read-out: DIZ. The format is functional. Summed up: as §2
Data set [11] concerns Staphylococcus aureus. The data set is described as follows: Antibacterial activity against methicillin-susceptible Staphylococcus aureus RF122 infected in A549 cells assessed as inhibition of bacterial invasion at 1.5 uM after 1 hr. The class given is functional, organism-based. The essentials:
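Invasion assay in human epithelial A549 cells infected with S. aureus while the test compound was present. Concentrations were held below those that damage A549 cells. Both non-invading and invading bacteria were then cultured to rule out effects on bacterial growth.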

Data set [12] has as its system A549. The data set is described as follows: Cytotoxicity against human A549 cells assessed as cells detachment at 50 uM after 10 mins by microscopic analysis. The class given is cell-based. As to conditions: a549, 10 min.
The subject of data set [13] is HEK293. Kind of data set: Cytotoxicity against human HEK293 cells assessed as cells detachment at 50 uM after 10 mins by microscopic analysis. The format is cell-based. The conditions noted are these: hek293, 10 min.
In data set [14] the test system is HEK293. Kind of data set: Cytotoxicity against human HEK293 cells assessed as cells detachment at 12.5 uM after 2 hrs by microscopic analysis. The format is cell-based. The conditions noted are these: hek293, 2 h.
Data set [15] concerns A549. Kind of data set: Cytotoxicity against human A549 cells assessed as cells detachment at 12.5 uM after 2 hrs by microscopic analysis. The format is cell-based. The conditions noted are these: a549, 2 h.

As for `CC(C)=CCc1c2c(c(O)c3c1O[C@@]14C(C[C@H]5CC1C(C)(C)O[C@]4(C/C=C(\C)C=O)C5=O)C3=O)C=CC(C)(C)O2` (some centres undefined), the zone of inhibition at 30 µg/disc in [1] and in [2] was 6 mm each time.
On to `CC(C)=CCc1c2c(c(O)c3c1O[C@@]14C(=C[C@H]5CC1C(C)(C)O[C@]4(C/C=C(/C)C(=O)N[C@@H](CCC(=O)O)C(=O)O)C5=O)C3=O)C=CC(C)(C)O2`, for which the zone of inhibition at 30 µg/disc in data set [1] and in data set [2] was 6 mm in each case.
Consider `CC(C)=CCc1c2c(c(O)c3c1O[C@@]14C(=C[C@H]5CC1C(C)(C)O[C@]4(C/C=C(/C)C(=O)N[C@@H](CCC(N)=O)C(=O)O)C5=O)C3=O)C=CC(C)(C)O2`, for which the zone of inhibition at 30 µg/disc in data set [1] is 7.5 mm; in data set [2], 9.09 mm.
For `CC(C)=CCc1c2c(c(O)c3c1O[C@@]14C(=C[C@H]5CC1C(C)(C)O[C@]4(C/C=C(/C)C(=O)N[C@@H](CCC(=O)OCc1ccccc1)C(=O)O)C5=O)C3=O)C=CC(C)(C)O2`, the zone of inhibition at 30 µg/disc in data set [1] was found to be 6.53 mm.
For orientation: IC50 means the midpoint of a concentration-inhibition curve. As usually defined, the MIC is the least concentration at which growth counts as inhibited. By MBC is commonly meant the lowest tested concentration that kills the bacteria rather than only halting them. With `CC(C)=CCc1c2c(c(O)c3c1O[C@@]14C(=C[C@H]5CC1C(C)(C)O[C@]4(C/C=C(/C)C(=O)N[C@@H](CC(C)C)C(=O)O)C5=O)C3=O)C=CC(C)(C)O2`, the concentration for half-maximal inhibition (IC50) in data set [3] came out at 15.5 µM. For the same compound, the MIC in data set [4] and in [6] was 25 µM (≈ 16.8 µg/mL) each time. For the same compound, the MBC in data set [5] was 50 µM (≈ 33.7 µg/mL); in data set [7] it was 25 µM (≈ 16.8 µg/mL). The results for the zone of inhibition at 30 µg/disc in data set [1] and in data set [2] were 16.5 mm and 18.3 mm, respectively.
For `CC(C)=CCc1c(O)cc(O)c2c1OC13C(=CC4(C/C=C/C(C)C)CC1C(C)(C)O[C@]3(CC=C(C)C)C4=O)C2=O`, the zone of inhibition at 30 µg/disc in [1] and in [2] was 6 mm in each case.
For `CC(C)=CCC[C@]1(C)C=Cc2c(O)c3c(c(CC=C(C)C)c2O1)O[C@]12C(=C[C@@H]4C[C@H]1C(C)(C)O[C@@]2(C/C=C(/C)C(=O)O)C4=O)C3=O` [GAMBOGIC ACID], the IC50 in [3] was determined as 3.4 µM; in [8], 1.72 µM. The MIC is 12.5 µM (≈ 7.86 µg/mL) in data set [4] and 25 µM (≈ 15.7 µg/mL) in data set [6]. Also, the MBC in data set [5] was 50 µM (≈ 31.4 µg/mL); in data set [7], 25 µM (≈ 15.7 µg/mL). In addition, the figures for the zone of inhibition at 30 µg/disc in [1] and in data set [2] were 16.6 mm and 17.3 mm, respectively.
For the compound `CC(C)=CCc1c2c(c(O)c3c1O[C@@]14C(=C[C@H]5CC1C(C)(C)O[C@]4(C/C=C(/C)C(=O)N[C@@H](Cc1ccccc1)C(=O)O)C5=O)C3=O)C=CC(C)(C)O2`, the IC50 in data set [3] came out at 12.2 µM. The MIC came out at 12.5 µM (≈ 8.85 µg/mL) in [4] and 25 µM (≈ 17.7 µg/mL) in data set [6]. Besides, the MBC in data set [5] is 25 µM (≈ 17.7 µg/mL); in data set [7], 12.5 µM (≈ 8.85 µg/mL). Moreover, the zone of inhibition at 30 µg/disc in [1] turned out to be 17.1 mm; in data set [2] it was 16.3 mm.
As for `CC(C)=CCc1c2c(c(O)c3c1O[C@@]14C(=C[C@H]5CC1C(C)(C)O[C@]4(C/C=C(\C)CO)C5=O)C3=O)C=CC(C)(C)O2`, the IC50 in data set [3] stood at 2.69 µM; in data set [8] it was 0.98 µM. Further, the zone of inhibition at 30 µg/disc in [1] worked out at 7.75 mm; in [2], 8.57 mm.
As for `CC1(C)S[C@@H]2[C@H](NC(=O)[C@H](N)c3ccccc3)C(=O)N2[C@H]1C(=O)O` [AMPICILLIN], the MIC in data set [4] is 1.56 µM (≈ 0.545 µg/mL); in data set [6], above 100 µM. In addition, the values for the MBC in [5] and in [7] were above 100 µM and 1.56 µM (≈ 0.545 µg/mL), respectively. Moreover, the zone of inhibition at 10 µg/disc in data set [9] stood at 17 mm; in data set [10], 6 mm.
Consider `CC(C)=CCc1c2c(c(O)c3c1O[C@@]14C(=C[C@H]5CC1C(C)(C)O[C@]4(C/C=C(/C)C(=O)O)C5=O)C3=O)C=CC(C)(C)O2`, for which the IC50 in data set [3] stood at 3.5 µM; in data set [8], 2.33 µM. In addition, the MIC in data set [4] and in data set [6] was 12.5 µM (≈ 7.01 µg/mL) in each case. Besides, the results for the MBC in data set [5] and in [7] were 25 µM (≈ 14 µg/mL) and 12.5 µM (≈ 7.01 µg/mL), respectively. Moreover, in data set [11], the inhibition entry is “inactive”. The Activity result in data set [12], in data set [13], in data set [14] and in data set [15] was “Toxic” in each case. The zone of inhibition at 30 µg/disc in data set [1] worked out at 19.2 mm; in data set [2] it was 19.5 mm.

The values above are taken from ChEMBL document CHEMBL3808328, “Caged xanthones: Potent inhibitors of global predominant MRSA USA300” (Bioorg Med Chem Lett, 2016).
